Measurements: ChEMBL document CHEMBL1926592, “Synthesis and in vitro evaluation of fluorinated styryl benzazoles as amyloid-probes” (Bioorg Med Chem, 2011)
Calls of active or inactive are those of the source. No cut-off for these calls is given here.

What was measured:
Albumin = Albumin (Bos taurus, UniProt P02769); assay: Binding affinity to bovine serum albumin by fluorescence intensity assay; type: ADME; conditions: cattle, isolated protein
Summary of the method: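 BSA titrated with increasing ligand concentrations in 50 mM Tris-HCl pH 7.4, in the same way as the fibril assays. Intrinsic fluorescence intensity was read on a plate reader with dye-blank background subtracted. Kd came from a single-site saturation curve fit.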

[1] = target: T1, Amyloid-beta precursor protein (Homo sapiens, UniProt P05067); assay: Binding affinity to human amyloid beta (1 to 42) fibril assessed as increase in intrinsic fluorescence intensity at 2.25 uM relative to equimolar monomeric specie
T1 sequence (P05067 whole entry): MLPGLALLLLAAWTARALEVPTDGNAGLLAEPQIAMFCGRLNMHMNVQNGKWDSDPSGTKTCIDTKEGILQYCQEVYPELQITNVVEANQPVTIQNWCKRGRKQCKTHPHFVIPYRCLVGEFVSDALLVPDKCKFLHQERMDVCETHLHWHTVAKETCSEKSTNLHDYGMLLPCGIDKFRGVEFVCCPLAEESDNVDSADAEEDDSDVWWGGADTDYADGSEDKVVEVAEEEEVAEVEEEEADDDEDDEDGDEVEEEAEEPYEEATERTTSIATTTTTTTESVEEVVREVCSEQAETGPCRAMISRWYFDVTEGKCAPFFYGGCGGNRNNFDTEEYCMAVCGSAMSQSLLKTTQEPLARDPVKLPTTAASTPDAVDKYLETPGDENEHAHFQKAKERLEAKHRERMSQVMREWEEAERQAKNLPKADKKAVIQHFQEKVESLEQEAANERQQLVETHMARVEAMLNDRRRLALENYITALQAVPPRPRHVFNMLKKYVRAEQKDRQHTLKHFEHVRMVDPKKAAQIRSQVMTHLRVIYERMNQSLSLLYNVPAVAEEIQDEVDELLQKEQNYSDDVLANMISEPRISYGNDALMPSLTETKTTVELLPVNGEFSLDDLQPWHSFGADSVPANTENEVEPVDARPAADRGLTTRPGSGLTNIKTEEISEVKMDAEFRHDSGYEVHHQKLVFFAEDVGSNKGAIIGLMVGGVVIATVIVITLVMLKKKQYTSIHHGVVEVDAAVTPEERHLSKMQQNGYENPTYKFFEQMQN

Homo sapiens [2] = species: Homo sapiens; assay: Binding affinity to human […] fibril assessed as increase in intrinsic fluorescence intensity at 2.25 uM relative to equimolar monomeric specie
[3] = target: T1, Amyloid-beta precursor protein; assay: Binding affinity to human amyloid beta (1 to 42) monomer by fluorescence intensity assay
[4] = target: T1, Amyloid-beta precursor protein; assay: Binding affinity to human amyloid beta (1 to 42) fibril by fluorescence intensity assay
Summary of the method: (§1)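 Fibrils grown from human insulin (3 mg/mL, Tris-HCl 50 mM pH 3), E. coli-expressed human α-syn (3 mg/mL, pH 7.4) or Aβ(1–42) (0.5 mg/ml, 1% NH4OH). Fibril level taken as supernatant protein depletion. Plate-reader intensity read at each ligand's maximal excitation/emission wavelengths, dye blanks subtracted. Kd from single-site saturation fit.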

Homo sapiens [5] = species: Homo sapiens; assay: Binding affinity to human insulin fibril assessed as increase in intrinsic fluorescence intensity at 2.25 uM relative to equimolar monomeric specie
Homo sapiens [6] = species: Homo sapiens; assay: Binding affinity to human […] fibril assessed as intrinsic fluorescence intensity
[7] = target: Alpha-synuclein (Homo sapiens) (UniProt P37840); assay: Binding affinity to human alpha-synuclein monomer expressed in Escherichia coli BL21 by fluorescence intensity assay
Homo sapiens [8] = species: Homo sapiens; assay: Binding affinity to human insulin fibril assessed as intrinsic fluorescence intensity
[9] = target: Alpha-synuclein (Homo sapiens) (UniProt P37840); assay: Binding affinity to human alpha-synuclein fibril by fluorescence intensity assay
[10] = target: T1, Amyloid-beta precursor protein; assay: Binding affinity to human amyloid beta (1 to 42) fibril assessed as intrinsic fluorescence intensity
[11] = Binding affinity to human insulin fibril by fluorescence intensity assay
Summary of the method: as §1, with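 “depletion. Fixed fibrils (3.5–11.35) titrated with ligand (DMSO stock diluted into 50 mM Tris-HCl pH 7.4).” for “depletion.”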

Insulin (Homo sapiens) = Insulin (Homo sapiens) (UniProt P01308); assay: Binding affinity to human insulin monomer by fluorescence intensity assay
Insulin (Homo sapiens), sequence (P01308 whole entry): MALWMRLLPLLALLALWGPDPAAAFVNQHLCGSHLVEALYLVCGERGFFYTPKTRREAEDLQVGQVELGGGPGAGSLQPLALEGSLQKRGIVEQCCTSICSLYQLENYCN

Albumin, sequence (P02769 whole entry): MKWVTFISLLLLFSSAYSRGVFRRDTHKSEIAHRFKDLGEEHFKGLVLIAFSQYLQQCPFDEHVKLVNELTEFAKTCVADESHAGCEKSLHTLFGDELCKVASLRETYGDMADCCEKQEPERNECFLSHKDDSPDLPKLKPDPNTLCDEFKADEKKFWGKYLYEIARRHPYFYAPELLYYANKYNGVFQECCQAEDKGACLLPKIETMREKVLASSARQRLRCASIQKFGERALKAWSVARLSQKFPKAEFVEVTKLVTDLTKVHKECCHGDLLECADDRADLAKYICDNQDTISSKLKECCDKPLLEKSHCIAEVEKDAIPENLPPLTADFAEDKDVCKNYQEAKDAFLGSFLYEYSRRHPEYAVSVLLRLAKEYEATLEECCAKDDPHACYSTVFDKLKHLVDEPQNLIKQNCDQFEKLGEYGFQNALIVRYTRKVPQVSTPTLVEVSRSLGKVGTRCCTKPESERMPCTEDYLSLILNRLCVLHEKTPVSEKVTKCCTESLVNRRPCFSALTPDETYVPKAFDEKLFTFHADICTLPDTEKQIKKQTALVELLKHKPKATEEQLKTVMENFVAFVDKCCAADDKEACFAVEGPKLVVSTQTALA

Row | SMILES | Activity (Albumin) | fold change (FC) [1] | fold change (FC) (Homo sapiens [2]) | Activity [3] | Kd [4] | fold change (FC) (Homo sapiens [5]) | Activity (Homo sapiens [6]) | Activity [7] | Activity (Homo sapiens [8]) | Kd [9] | Activity [10] | Kd [11] | Activity (Insulin (Homo sapiens))
1 | CN(CCF)c1ccc(/C=C/c2nc3ccccc3[nH]2)cc1 | Not Active | 2.71 | 4.5 | inactive | 3.63 µM⁻¹ | 2.49 | Active | inactive | Active | 3.31 µM⁻¹ | Active | 1.54 µM⁻¹ | inactive
2 | CN(CCF)c1ccc(/C=C/c2nc3ccccc3n2C)cc1 | Not Active | 5.17 | 2.23 | inactive | 5.19 µM⁻¹ | 3.63 | Active | inactive | Active | 1.81 µM⁻¹ | Active | 1.22 µM⁻¹ | inactive
3 | CN(CCF)c1ccc(/C=C/c2nc3ccccc3o2)cc1 | Not Active | 2.69 | 1.98 | inactive | 4.48 µM⁻¹ | 1.98 | Active | inactive | Active | 3.24 µM⁻¹ | Active | 2.28 µM⁻¹ | inactive
4 | CN(CCF)c1ccc(/C=C\c2nc3ccccc3n2C)cc1 | Not Active | 5.9 | 2.84 | inactive | 3.52 µM⁻¹ | 2.84 | Active | inactive | Active | 1.85 µM⁻¹ | Active | 3.86 µM⁻¹ | inactive
5 | Cc1ccc2c(c1)sc(-c1ccc(N(C)C)cc1)[n+]2C.[Cl-] [THIOFLAVIN T] | – | – | – | – | – | – | – | – | – | – | – | 2.54 µM⁻¹ | –

Further lines, results first:

Row | Activity (Albumin) | fold change (FC) [1] | fold change (FC) (Homo sapiens [2]) | Activity [3] | Kd [4] | fold change (FC) (Homo sapiens [5]) | Activity (Homo sapiens [6]) | Activity [7] | Activity (Homo sapiens [8]) | Kd [9] | Activity [10] | Kd [11] | Activity (Insulin (Homo sapiens)) | SMILES
6 | Not Active | 7.41 | 4.48 | inactive | 10.67 µM⁻¹ | 3.3 | Active | inactive | Active | 1.38 µM⁻¹ | Active | 1.79 µM⁻¹ | inactive | CN(CCF)c1ccc(/C=C/c2nc3ccccc3s2)cc1
7 | Not Active | 11.3 | 9.48 | inactive | 23.96 µM⁻¹ | 2.98 | Active | inactive | Active | 7.35 µM⁻¹ | Active | 8.59 µM⁻¹ | inactive | CN(CCF)c1ccc(/C=C\c2nc3ccccc3s2)cc1
8 | Not Active | – | – | inactive | – | – | Active | inactive | Active | – | Active | – | inactive | CN(CCF)c1ccc(/C=C\c2nc3ccccc3[nH]2)cc1
9 | Not Active | 1.28 | 1.63 | inactive | 5.99 µM⁻¹ | 1.6 | Active | inactive | Active | 7.43 µM⁻¹ | Active | 3.24 µM⁻¹ | inactive | CN(CCF)c1ccc(/C=C\c2nc3ccccc3o2)cc1
